Test results as given in ChEMBL document CHEMBL1157772, “In vitro cytotoxic activity of isolated acridones alkaloids from Zanthoxylum leprieurii Guill. et Perr” (Bioorg Med Chem, 2010).

Tests used:
Type in all cases: functional, cell-based
[1] = Cytotoxicity against human WS1 cells after 48 hrs by resazurin reduction assay; details: WS1, 48 h
In short: (§1)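 Cell lines from ATCC, grown in MEM with Earle's salts, 10% fetal calf serum, vitamins, sodium pyruvate, non-essential amino acids, penicillin/streptomycin, at 37 °C, 5% CO2. Cells (5 × 10^3/well) adhered 16 h, then exposed 48 h to increasing concentrations in medium with 0.25% (v/v) final DMSO. Resazurin reduction read by fluorescence (ex 530/em 590 nm). IC50 as mean ± SD, two experiments in triplicate.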

[2] = tested on: A549; experiment: Cytotoxicity against human A549 cells after 48 hrs by resazurin reduction assay; details: A549, 48 h; in short: as §1
[3] = tested on: DLD-1; experiment: Cytotoxicity against human DLD1 cells after 48 hrs by resazurin reduction assay; details: DLD-1, 48 h; in short: as §1

| Structure (SMILES) | IC50 [1] | IC50 [2] | IC50 [3] |
| --- | --- | --- | --- |
| COc1cc(O)cc2c1c(=O)c1ccccc1n2C [TEGERRARDIN A] | 42 µM | 36 µM | 71 µM |
| COc1cc(O)c2c(=O)c3ccccc3n(C)c2c1 | 51 µM | 31 µM | 27 µM |
| COc1cc2ccc(=O)oc2cc1OC [SCOPARONE] | > 100 µM | > 100 µM | > 100 µM |
| COc1cc([C@@H]2c3cc4c(cc3[C@@H](O[C@@H]3O[C@@H]5CO[C@@H](C)O[C@H]5[C@H](O)[C@H]3O)[C@H]3COC(=O)[C@H]23)OCO4)cc(OC)c1O [ETOPOSIDE] | 4.3 µM | 16 µM | 10 µM |
| CCCCCCCCCCCCCCCCCCCCCCCC(=O)NCCc1ccc(O)cc1 | > 100 µM | > 100 µM | > 100 µM |
| COc1ccc([C@@H]2CC(=O)c3c(O)cc(O[C@@H]4O[C@H](CO[C@@H]5O[C@@H](C)[C@H](O)[C@@H](O)[C@H]5O)[C@@H](O)[C@H](O)[C@H]4O)cc3O2)cc1O [HESPERIDIN] | > 100 µM | > 100 µM | > 100 µM |
| COc1cc2c(c(O)c1OC)c(=O)c1ccccc1n2C [ARBORININE] | 56 µM | 35 µM | 74 µM |
| COc1c(O)cc2c(c1OC)c(=O)c1ccccc1n2C | 74 µM | 52 µM | 77 µM |
| COc1cc(O)c(OC)c2c1c(=O)c1ccccc1n2C | > 100 µM | > 100 µM | > 100 µM |
